Compounds with a hit are over-represented: about 1.9% of the library has one in this group of screens.
FAS TE block: FAS thioesterase domain inhibitors, primary screen, biochemical, fluorescence intensity, uHTS | 360,000 tested, 0.67% active | recombinant FAS-TE, OMFH fluorogenic substrate, fluorescence endpoint | AID 602261, 2012 | inhibition, % at 15 µM;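 active means compounds whose normalised, plate-corrected inhibition of enzyme fluorescence in the single-dose primary screen is 50% or more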;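 further: 0% = DMSO with enzyme and 100% = substrate without enzyme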
STEP inh: STEP phosphatase inhibitors, primary screen, biochemical, fluorescence intensity, uHTS; Tyrosine-protein phosphatase non-receptor type 5 (Homo sapiens), P54829; recombinant STEP, OMFP fluorogenic substrate; inhibition, % at 20 µM; 360,000 tested, 0.25% active; AID 588621, 2011;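 active means inhibition at 20 µM, scaled per plate between control wells, above about 37%, limit read from the data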;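 further: 0% = DMSO with enzyme and substrate and 100% = substrate only without enzyme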
Target sequence (P54829 whole entry, looked up): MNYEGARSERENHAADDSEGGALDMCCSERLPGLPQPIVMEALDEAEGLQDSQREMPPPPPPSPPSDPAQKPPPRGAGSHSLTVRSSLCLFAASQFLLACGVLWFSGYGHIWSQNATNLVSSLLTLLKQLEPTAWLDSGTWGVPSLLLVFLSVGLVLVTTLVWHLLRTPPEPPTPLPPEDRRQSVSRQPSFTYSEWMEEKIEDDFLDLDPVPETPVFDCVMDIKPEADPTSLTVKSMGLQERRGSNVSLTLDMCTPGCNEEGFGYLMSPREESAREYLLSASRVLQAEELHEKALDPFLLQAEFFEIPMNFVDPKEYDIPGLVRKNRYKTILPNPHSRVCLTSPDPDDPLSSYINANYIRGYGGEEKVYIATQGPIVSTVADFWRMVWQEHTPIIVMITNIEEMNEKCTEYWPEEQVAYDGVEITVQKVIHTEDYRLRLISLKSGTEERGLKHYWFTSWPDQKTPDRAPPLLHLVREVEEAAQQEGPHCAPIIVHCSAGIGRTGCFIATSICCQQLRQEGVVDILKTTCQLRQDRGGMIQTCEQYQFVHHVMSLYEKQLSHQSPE
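medium = Bis-Tris buffer pH 6.0, 2.5 mM DTT, 0.005% Tween 20 | test system = STEP (striatal-enriched tyrosine phosphatase) enzyme, cell-free | measure = normalized % inhibition | compound dosing = 20 µM, 1% DMSO | also added = 25 µM OMFP | schedule = reaction 20 min, ambient temperature | measured by = fluorescence read at 480 nm ex / 540 nm em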
SUMO1 PPI mod: modulators of SUMO1 protein-protein interactions, primary screen, biochemical, uHTS; Small ubiquitin-related modifier 1 (Homo sapiens), P63165; SUMO1 binding to a labelled peptide, TR-FRET, 1 h; inhibition, % at 20 µM; 360,000 tested, 0.33% active; in the data active means inhibition above about 37%
Target sequence (P63165 whole entry, looked up): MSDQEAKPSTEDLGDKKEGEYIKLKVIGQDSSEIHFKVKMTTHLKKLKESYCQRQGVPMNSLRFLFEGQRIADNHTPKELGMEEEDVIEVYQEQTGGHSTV
LMPTP inh: LMPTP phosphatase inhibitors, primary screen, biochemical, fluorescence intensity, uHTS | Low molecular weight phosphotyrosine protein phosphatase (Homo sapiens), P24666 | recombinant LMPTP-A, OMFP fluorogenic substrate | inhibition, % at 20 µM | 360,000 tested, 0.22% active | AID 651560, 2012;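 active means compounds that cut the enzyme signal by at least half of the control window in the single-dose screen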;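 further: plate controls were DMSO wells with enzyme plus substrate for no effect and substrate without enzyme for full effect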
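material = LMPTP-A | quantity = 0.625 nM enzyme | reagent = OMFP substrate, 400 µM final | buffer or medium = Bis-Tris pH 6.0, DTT, detergent | detection = endpoint fluorescence intensity from OMFP dephosphorylation | dosing = single 20 µM dose | read-out basis = % inhibition relative to no-enzyme and uninhibited control wells | control set = no-enzyme and uninhibited controls | timing = 50 min at room temperature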
Scp1 inh: Scp-1 phosphatase inhibitors, primary screen, biochemical, colorimetric, uHTS; Recombinant Scp1, phosphopeptide, malachite green phosphate absorbance; inhibition, % at 20 µM; 340,000 tested, 0.88% active;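 active means inhibition above about 50% at 20 µM, limit read from the data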;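 further: plate controls were DMSO wells with enzyme for no effect and wells lacking enzyme for full effect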
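Incubation: 45 min enzyme reaction at room temperature / System: truncated SCP-1 phosphatase (76-261aa) / Reagent: Phospho 17-mer peptide substrate / Buffer or medium: Acidic Tris acetate buffer with magnesium and detergent / Signal: absorbance at 630 nm / Doses: one concentration, 20 µM, with 1.0% DMSO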
* marks the source's active call; other numbers are inactive results; . = no result shown; ! = a repeat was not active.

SMILES | FAS TE block | STEP inh | SUMO1 PPI mod | LMPTP inh | Scp1 inh
O=C(Nc1cccc(OC(F)(F)F)c1)C1Cc2c(-c3cccc(F)c3)ccnc2O1 (configuration not stated) | 43 | 0 | -5 | 0 | .
O=C(N/N=C/c1ccc(-c2cccc(C(F)(F)F)c2)o1)c1ccccc1O | -4 | 4 | 0 | -3 | 18
COc1ccc(C2NCCc3c2[nH]c2ccccc32)cc1CN1CCc2cc(OC)c(OC)cc2C1C (configuration not stated) | -2 | -2 | -48 | 52* | 4
O=C(Nc1ccncc1NC(=O)c1cccc([N+](=O)[O-])c1)c1cccc([N+](=O)[O-])c1 | 10 | 30 | 76* | 55* | 9
CCc1ccc(Nc2n[n+](-c3ccccc3)c(-c3c(Cl)cccc3Cl)s2)cc1 | -121 | 3 | -34 | 71* | 20
COC(=O)c1sc(NC(=S)NC(=O)c2cccc(C)c2)nc1C | -7 | 1 | -1 | 0 | 0
O=C(O)c1cccc2c1C(=O)c1ccccc1-2 | -7 | -2 | -19 | -1 | -7
NC(=O)c1ccc2c(=O)n3c(-c4cc(Cl)c(N)c(Cl)c4)csc3nc2c1 | -12 | 10 | 56* | 8 | 8
CCOc1ccccc1N1CCN(C(=O)c2cc(-c3cccnc3)nc3c(Cl)cccc23)CC1 | 13 | 0 | -5 | 3 | -2
CCC(=O)Nc1cccc(C2=NOC3(C2)C[C@@H](C(N)=O)N(C(=O)COc2ccc(Cl)cc2)C3)c1 (some centres not stated) | -2 | -2 | 2 | -1 | -4
Cc1onc(-c2ccccc2)c1C(=O)Nc1nnc(-c2ccncc2)s1 | -2 | -2 | 13 | 1 | -4
CCCCNC(=O)c1nc(C2CCNCC2)oc1-c1ccccc1 | . | . | -2 | 6 | .
Cc1ccc2nc(-c3ccc4c(c3)OCCO4)cn2c1 | 0 | 1 | 2 | 1 | -7
CCOC(=O)C1CCCN(Cc2ccc(OC)c(OCc3ccccc3)c2)C1 (configuration not stated) | 2 | 1 | 5 | -3 | -2
Cc1n[nH]c(=S)n(NC(=O)/C=C/C(=O)Nn2c(=S)[nH]nc(C)c2=O)c1=O | -10 | 6 | 67* | 1 | 21
O=C(COC(=O)c1ccc(S(=O)(=O)C(F)F)cc1)Nc1cccnc1Cl | -3 | 0 | -1 | -2 | -1
Cn1c(N)c(N2CCCCC2)c(=O)n(CC(=O)Nc2ccc(Cl)c(Cl)c2)c1=O | 46 | -2 | 56* | -1 | -3
C#CCN1C(=O)S/C(=C\c2ccc(-c3ccc(C(=O)O)cc3C)o2)C1=O | 1 | 0 | 19 | 22 | 62*
COc1cc(N=c2ssnc2Cl)cc(OC)c1OC | -6 | 12 | -4 | 57* | -4
COc1ccc(N2C(=O)c3ccccc3C2=O)cc1 | 3 | -2 | -22 | 0 | 4
Nc1ccn(CC(=O)NCCNc2ccc([N+](=O)[O-])cn2)c(=O)n1 | -7 | -2 | -14 | -2 | -2
NC(=O)CCC(NS(=O)(=O)c1ccc(Cl)cc1)C(=O)NCC1CCCCC1 (configuration not stated) | 0 | 3 | 4 | 0 | -5
Cc1ccc2c(nc3s/c(=C\c4ccc(-c5ccccc5C(=O)O)o4)c(=O)n32)c1C | -10 | 34 | 18 | 11 | 76*
CC[n+]1ccccc1/C=C1\Sc2ccc(C)cc2N1C | -6 | -1 | -33 | 1 | 79*
Cc1ccc(S(=O)(=O)c2nnn3c2nc(NC2CCN(Cc4ccccc4)CC2)c2ccccc23)cc1C | 86* | 10 | -34 | 29 | 2
SMILES | FAS TE block | STEP inh | SUMO1 PPI mod | LMPTP inh | Scp1 inh
CCn1ccnc1CN(C)C(=O)C1CCC(=O)N(Cc2cccc(F)c2)C1 (configuration not stated) | -7 | 0 | 3 | 0 | 1
Cc1cc(C)cc(NC(=O)C2CCCN2C(=O)Oc2ccccc2)c1 (configuration not stated) | 0 | -1 | 1 | 0 | -5
CCn1c(SCC(=O)c2ccc(Cl)cc2)nnc1-c1ccoc1C | 1 | 1 | 39* | -1 | -2
O=C1c2ccccc2C(=O)c2c(O)c(O)cc(O)c21 | 5 | 24 | 36 | 66* | 76*
Cc1nn(-c2cccc(Cl)c2)c2nc(-c3ccco3)cc(C(=O)O)c12 | -4 | -1 | 40* | 0 | 14
COC(=O)c1ccc(=O)c2nc3/c(=C/O)c(O)cc(=O)c3[nH]c12 | 30 | 100* | 5 | 81* | 58*
COc1cc(/C=C2\SC(=O)N(CC(=O)Nc3ccc(C)cc3)C2=O)cc(Cl)c1OCC(=O)O | 2 | 98* | 47* | 84* | 26
COC(=O)N/N=C/c1cc(N=Nc2ccccc2)ccc1O | 8 | -1 | -5 | 3 | -15
C[C@H](NC(=O)c1nc[nH]c1C(=O)N[C@@H](CCCCNC(=O)OC(C)(C)C)C(=O)OC(C)(C)C)c1ccccc1 | 42 | 0 | 2 | 0 | -4
COc1ccc(C(Nc2ccccn2)c2c(NC(=O)c3ccco3)sc(C)c2C)cc1 (configuration not stated) | 32 | 1 | 1 | 4 | -8
Cc1cc(N/N=C/c2ccccc2O)c2ccccc2n1 | 4 | -2 | -19 | 51* | -4
O=C(Nc1ccc([N+](=O)[O-])cc1)/C(=C/c1cccc([N+](=O)[O-])c1)NC(=O)C1CCCCC1 | 59* | 3 | -8 | 1 | -8
CCOC(=O)c1c(C)oc2cc(Br)c(O)c(Br)c12 | 2 | -1 | 45* | -1 | -8
CSC1=NC=C(C#N)C2=NC(c3ccc(Cl)cc3)NN12 (configuration not stated) | -1 | -1 | -27 | -1 | .
COc1ccccc1N1CCN(C(=O)CCCCCn2c(=O)[nH]c3ccsc3c2=O)CC1 | 5 | 2 | 6 | 3 | -5
Cc1c(/C=C2\SC(=O)N(CC(=O)Nc3ccc4c(c3)OCO4)C2=O)c2ccccc2n1C | 13 | -2 | -7 | 3 | -7

Assay outcomes deposited in PubChem by Sanford-Burnham Center for Chemical Genomics.
